The target of the test is Tubulin (Homo sapiens) (UniProt P68371+Q9H4B7+P0DPH7+P68366+Q13509+Q71U36+P04350+Q3ZCM7+P07437+P68363+Q9BQE3+Q6PEY2+Q13885+Q9BVA1+Q9BUF5). Kind of test: Inhibition of [3H]colchicine binding to tubulin (unknown origin) at 1 uM incubated for 10 mins relative to control. Format: protein-complex assay. An outline of the steps:
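Tubulin at 1.0 μM mixed with 5.0 μM [3H]colchicine and inhibitor at 1.0 μM, incubated 10 min at 37 °C.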

Turning to `COc1cc(C(=O)c2cn(-c3ccccn3)cc2-c2ccco2)cc(OC)c1OC`, the inhibition (in general, how much of the control response was suppressed) came out at 66%.

Take `COc1cc(C(=O)c2cn(-c3ccccn3)cc2-c2ccccc2)cc(OC)c1OC`: the inhibition was 69%.
